From ChEMBL document CHEMBL1153405, “Complementary three-dimensional quantitative structure-activity relationship modeling of binding affinity and functional potency: a study on alpha4beta2 nicotinic ligands” (J Med Chem, 2009)
pEC50, pIC50: −log10 of the molar value.

Legend:
[1] = molecular target: T1, Neuronal acetylcholine receptor; alpha4/beta2 (Homo sapiens, UniProt P17787+P43681); experiment: Displacement of [3H]cytisine from human alpha4beta2 nAChR expressed in HEK293 cells; assay type: cell-based
T1 sequence (P17787 whole entry): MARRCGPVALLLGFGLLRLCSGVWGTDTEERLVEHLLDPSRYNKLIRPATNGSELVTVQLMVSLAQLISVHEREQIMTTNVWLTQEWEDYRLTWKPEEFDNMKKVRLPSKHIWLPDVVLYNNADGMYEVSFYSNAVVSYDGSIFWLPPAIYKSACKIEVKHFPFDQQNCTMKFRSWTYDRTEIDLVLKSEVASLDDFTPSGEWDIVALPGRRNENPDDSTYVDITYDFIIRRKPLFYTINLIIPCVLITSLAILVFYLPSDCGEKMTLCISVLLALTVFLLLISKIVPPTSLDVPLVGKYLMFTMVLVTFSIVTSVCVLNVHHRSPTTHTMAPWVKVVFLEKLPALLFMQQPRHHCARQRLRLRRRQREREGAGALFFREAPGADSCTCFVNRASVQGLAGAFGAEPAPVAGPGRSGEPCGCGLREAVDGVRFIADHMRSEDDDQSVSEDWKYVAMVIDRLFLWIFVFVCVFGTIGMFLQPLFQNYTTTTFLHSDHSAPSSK
T1 sequence (P43681 whole entry): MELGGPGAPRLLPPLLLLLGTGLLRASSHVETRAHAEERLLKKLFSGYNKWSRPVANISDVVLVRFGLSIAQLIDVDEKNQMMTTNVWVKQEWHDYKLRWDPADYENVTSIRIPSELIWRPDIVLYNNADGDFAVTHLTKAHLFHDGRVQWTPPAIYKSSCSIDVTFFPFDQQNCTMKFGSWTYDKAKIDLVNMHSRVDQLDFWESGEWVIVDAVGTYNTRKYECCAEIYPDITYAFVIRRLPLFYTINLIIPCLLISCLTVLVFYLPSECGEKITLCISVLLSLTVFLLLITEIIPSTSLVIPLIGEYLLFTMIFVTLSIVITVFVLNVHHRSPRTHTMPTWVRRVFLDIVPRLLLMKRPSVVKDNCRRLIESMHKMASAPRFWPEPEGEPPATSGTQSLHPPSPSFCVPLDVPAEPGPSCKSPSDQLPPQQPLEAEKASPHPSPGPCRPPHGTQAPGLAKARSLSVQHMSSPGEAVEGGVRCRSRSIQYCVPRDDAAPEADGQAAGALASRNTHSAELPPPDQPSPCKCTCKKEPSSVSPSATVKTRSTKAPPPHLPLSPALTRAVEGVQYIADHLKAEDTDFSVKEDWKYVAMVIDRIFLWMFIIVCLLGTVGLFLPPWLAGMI

[2] = molecular target: T1, Neuronal acetylcholine receptor; alpha4/beta2; experiment: Agonist activity at human alpha4beta2 nAChR expressed in HEK293 cells assessed as intracellular calcium level by FLIPR assay; assay type: functional, cell-based
Outline: (§1)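 HEK-293 cells stably expressing human α4β2 (subunits cloned from IMR32) were grown in DMEM with 10% FBS at 37 °C and 5% CO2. They were plated on poly-D-lysine for 24 h, then loaded with 2 µM fluo-4/AM for 1.5 h at room temperature. Cells were washed into NMDG Ringer (10 mM CaCl2, pH 7.4) and read by FLIPR at 100 pM–100 µM. Background-subtracted responses were normalized to 100 µM (-)-nicotine, giving pEC50 and maximal efficacy; n = 4-8.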

[3] = molecular target: T1, Neuronal acetylcholine receptor; alpha4/beta2; experiment: Intrinsic activity at human alpha4beta2 nAChR expressed in HEK293 cells assessed as intracellular calcium level by FLIPR assay relative to (-)nicotine; assay type: cell-based; outline: as §1

| Structure (SMILES) | pIC50 [1] | pEC50 [2] | Efficacy [3] |
| --- | --- | --- | --- |
| COc1cncc(N2CCCNCC2)c1 | 8.72 | 5.85 | 66% |
| Brc1ccc(N2CCCNCCC2)cn1 | 9.35 | 8.89 | 139% |
| c1cncc(OC2CCNC2)c1 (stereo not drawn) | 7.00 | 4.54 | 54% |
| C=COc1cc(N2CCCNCCC2)cnc1Br | 9.42 | 6.62 | 90% |
| Clc1cncc(N2CCNCC2)c1 |  | 4.64 | 41% |
| COc1cc(N2CCCNCC2)cnc1Cl | 9.17 | 7.04 | 116% |
| Brc1ccc(N2CCCNCC2)cn1 | 9.00 | 7.19 | 88% |
| COCCOc1cncc(N2CCCNCC2)c1 | 8.62 | 5.06 | 42% |
| CCOc1cc(N2CCCNCC2)cnc1Br | 9.06 | 6.59 | 78% |
| Oc1cncc(N2CCCNCC2)c1 | 8.62 | 6.85 | 120% |
| c1cncc(OC2CCCNC2)c1 (stereo not drawn) | 6.72 | 4.49 | 22% |
| c1cncc(N2CCCNCC2)c1 |  | 6.64 | 94% |
| COc1cncc(C2=CC3CCCC(C2)N3)c1 (stereo not drawn) | 8.52 | 5.36 | 13% |
| Clc1ncc(N2CCNCC2)cc1Br | 6.64 | 5.10 | 98% |
| NC(=O)c1cncc(N2CCCNCC2)c1 | 7.70 | 4.89 | 56% |
| C=COc1cncc(N2CCNCC2)c1 | 6.72 | 5.12 | 18% |
| Brc1ccc(N2CCNCC2)cn1 | 6.74 | 5.60 | 129% |
| Cc1ncc(N2CCNCC2)cc1Cl | 6.28 | 4.57 | 74% |

| Structure (SMILES) | pIC50 [1] | pEC50 [2] | Efficacy [3] |
| --- | --- | --- | --- |
| c1cncc(N2CCCNCCC2)c1 | 9.05 | 7.44 | 78% |
| Clc1cncc(OC2CCCNC2)c1 (stereo not drawn) | 6.62 | 5.85 | 15% |
| Clc1cncc(N2CCCNCCC2)c1 | 8.70 | 6.77 | 103% |
| C1=C(c2cccnc2)CC2CCCC1N2 (stereo not drawn) | 8.35 | 5.92 | 34% |
| C1=C(c2cccnc2)CC2CCC1N2 (stereo not drawn) | 8.17 | 6.00 | 66% |
| c1ccc2ncc(N3CCCNCC3)cc2c1 | 8.18 | 5.44 | 33% |
| C=COc1cc(N2CCCNCC2)cnc1Br | 9.19 | 6.96 | 80% |
| COc1ccc(N2CCCNCC2)cn1 | 6.77 | 4.96 | 88% |
| COc1cncc(N2CCCNCCC2)c1 | 9.00 | 6.92 | 89% |
| Brc1cncc(N2CCCNCCC2)c1 | 8.55 | 6.74 | 73% |
| CCSc1ccc(N2CCCNCC2)cn1 | 6.77 | 5.35 | 53% |
| Clc1ncc(N2CCCNCC2)cc1Br | 8.85 | 7.24 | 85% |
| C/C=C\Oc1cncc(N2CCCNCC2)c1 | 8.89 | 5.68 | 45% |
| COc1cc(N2CCNCC2)cnc1Br |  | 4.77 | 68% |
| C=COc1cncc(N2CCCNCC2)c1 | 8.30 | 5.96 | 61% |
| c1cncc(OC[C@@H]2CCN2)c1 | 8.82 |  |  |
| Oc1cc(N2CCCNCC2)cnc1I | 7.66 | 6.32 | 104% |
| Clc1cc(N2CCCNCC2)cnc1Br | 8.85 | 7.82 | 102% |
